Compounds with a hit are over-represented: about 3.4% of the library has one in this group of screens.
TAAR1 antag: human TAAR1 antagonism; inhibition, % at 3 µM; Q96RJ0; AID 624466; CHO RD-HGA16 TAAR1, Fluo-8 calcium fluorescence, antagonist; 360,000 tested, 1.5% active;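 active means inhibition above a per-plate cutoff, the mean inhibition of test compounds on that plate plus 3 SD, cut at about 49% in these data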
Target sequence (Q96RJ0 whole entry, looked up): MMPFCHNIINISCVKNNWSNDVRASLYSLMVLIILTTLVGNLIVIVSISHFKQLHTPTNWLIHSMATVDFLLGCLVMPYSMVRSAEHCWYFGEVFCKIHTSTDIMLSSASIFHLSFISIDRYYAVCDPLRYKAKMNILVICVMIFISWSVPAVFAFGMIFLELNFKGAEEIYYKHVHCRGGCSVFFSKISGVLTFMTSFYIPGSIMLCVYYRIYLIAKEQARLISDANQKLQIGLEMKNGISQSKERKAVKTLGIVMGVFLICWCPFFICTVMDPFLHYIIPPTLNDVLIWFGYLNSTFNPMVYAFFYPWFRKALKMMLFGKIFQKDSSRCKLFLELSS
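Test system: CHO RD-HGA16 cells bearing hTAAR1 | Reagent: β-PEA, EC80 | Compound dosing: 3 µM, single point | Schedule: Dye loading 75 min at 37 °C, then 30 min room temperature | Signal: Calcium fluorescence with Fluo-8 | Evaluation: Percent inhibition of PEA-evoked calcium signal, max/basal emission ratio | Control set: DMSO-only wells and EC80 β-PEA-stimulated wells | Repeats: Singlicate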
M1 PAM: potentiates human M1 receptor response to acetylcholine. P11229. CHO-K1 hM1, Fluo-8 calcium fluorescence, ACh EC20; 0% = ACh EC20, 100% = maximal ACh. activation, % at 3 µM. 360,000 tested, 0.088% active. AID 588819; in the data active means activation above about 19%, passing the limit was not always enough
TAAR1 agonist: agonists of human TAAR1. CHO RD-HGA16 TAAR1, Fluo-8 calcium fluorescence; vehicle wells 0%, saturating PEA agonist 100%. 360,000 tested, 0.99% active. activation, % at 3 µM. AID 624467;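 active means activation above the mean activation of all test compounds in the run plus 3 SD, cut at about 38% in these data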
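Signal – calcium-sensitive Fluo-8 signal, excitation 470-495, emission 515-575 nm · System – RD-HGA16 (CHO) cells co-expressing Gα16 and hTAAR1 · Incubation – 17-24 h seeding, 75 min 37 °C dye, 30 min RT · Compound dosing – 3 µM single concentration · Repeats – no replicates (n 1)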
M1 ag: activates human CHRM1 receptor. AID 588814. 360,000 tested, 0.33% active. activation, % at 3 µM. CHO-K1 hM1, Fluo-8 calcium fluorescence, agonist mode; 0% DMSO, 100% acetylcholine EC100. P11229;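 active means activation above the run's mean compound activation plus 3 SD, cut at about 16% in these data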;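 further: peak over basal fluorescence ratio within a 140 s kinetic read after compound addition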
M1 antag: antagonists of human M1 muscarinic receptor; 360,000 tested, 1.3% active; AID 588852; P11229; CHO-K1 hM1, Fluo-8 calcium fluorescence, ACh EC80 antagonist; inhibition, % at 3 µM;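 active means percent inhibition above its own plate's cutoff, namely the mean of that plate's compound wells plus 3 SD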;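 further: peak over basal fluorescence ratio during 140 s after agonist addition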
Hits are given with their value.

How did CCC[C@@H](CN1CCC[C@H]1CN1C(N)=NC[C@@H]1Cc1ccccc1)N1C[C@@H]([C@H](C)CC)N(CCc2ccc(Cl)c(Cl)c2)C1=N do in these assays?
M1 PAM: inactive; M1 ag: inactive; M1 antag: inactive

How did OCC1(Cc2ccccc2)CCN(CCCC2CCCC2)CC1 do in these assays?
TAAR1 antag: inactive; M1 PAM: inactive; TAAR1 agonist: inactive; M1 ag: inactive; M1 antag: 34

Results for CCCCCCCCN1C(=O)[C@@H](CC(=O)N2CCN(C(=O)c3ccco3)CC2)C[C@@]2(C(=O)OC)C1=C[C@H](C1CCCC1)O[C@@H]2C ?
TAAR1 antag: inactive; TAAR1 agonist: inactive

How did COc1ccc(C(=O)N(C)CCCC2CCCC2)cc1OC1CCN(C(C)C)CC1 do in these assays?
TAAR1 antag: inactive; M1 PAM: inactive; TAAR1 agonist: inactive; M1 ag: inactive; M1 antag: 30

How did COc1ccc(-c2csc(NC(=S)NC(=O)c3cccs3)n2)cc1OC do in these assays?
TAAR1 antag: 49.6; M1 PAM: inactive; TAAR1 agonist: inactive; M1 ag: inactive; M1 antag: inactive

Results for CCOC(=O)COc1ccccc1/C=N\NC(=O)c1cc2c(ccc3ccccc32)o1 ?
TAAR1 antag: 49; M1 PAM: inactive; TAAR1 agonist: inactive; M1 ag: inactive; M1 antag: inactive

What do the screens show for `CC(C)c1ccc(OCc2ccc(C(=O)N3CCN(c4ccccn4)CC3)cc2)cc1`?
TAAR1 antag: 57; M1 PAM: inactive; TAAR1 agonist: inactive; M1 ag: inactive; M1 antag: inactive

Results for CC1(C)Cc2c(sc(NC(=O)c3ccc(C(=O)c4ccccc4)cc3)c2C(N)=O)C(C)(C)N1 ?
TAAR1 antag: inactive; M1 PAM: inactive; TAAR1 agonist: 46; M1 ag: inactive; M1 antag: inactive

What do the screens show for `COc1ccc(C)c2sc(N(CCCN(C)C)C(=O)c3ccc(S(=O)(=O)N4CCc5ccccc5C4)cc3)nc12`?
TAAR1 antag: inactive; M1 PAM: inactive; TAAR1 agonist: 48; M1 ag: inactive; M1 antag: inactive

How did c1ccc(Cc2cnc(N3CCN(Cc4csc5ccccc45)CC3)nc2)cc1 do in these assays?
TAAR1 antag: inactive; TAAR1 agonist: inactive

Results for O=C1CSC(c2cccs2)N1c1nncs1 (stereo unspecified) ?
TAAR1 antag: inactive; TAAR1 agonist: inactive

Results for CCN(Cc1ccc(C#CCCO)cc1)CC1CCCN(CCc2cccc(F)c2)C1 (stereo unspecified) ?
TAAR1 antag: inactive; M1 PAM: inactive; TAAR1 agonist: inactive; M1 ag: inactive; M1 antag: 52

Results for Nc1[nH]c(C(=O)c2ccccc2)c(-c2ccccn2)c1C(=O)c1c[nH]c2ccc(F)cc12 ?
TAAR1 antag: inactive; TAAR1 agonist: inactive

What do the screens show for `Cc1ccc(NC(=O)C2(C)CCN2Cc2csc3ccccc23)cc1` (stereo unspecified)?
TAAR1 antag: inactive; M1 PAM: inactive; TAAR1 agonist: inactive; M1 ag: inactive; M1 antag: 45

Results for CCCCCc1ccc(OCCC[n+]2ccccc2)c(CCCCC)c1 ?
TAAR1 antag: inactive; M1 PAM: inactive; TAAR1 agonist: inactive; M1 ag: inactive; M1 antag: 69.1

Results for O=[N+]([O-])c1ccccc1S(=O)(=O)N1CCN(C2CCN(Cc3ccccc3)CC2)CC1 ?
TAAR1 antag: inactive; M1 PAM: inactive; TAAR1 agonist: inactive; M1 ag: inactive; M1 antag: 54

How did Fc1cccc(CCN2CCNC[C@@H]2c2ccccc2)c1 do in these assays?
TAAR1 antag: inactive; M1 PAM: inactive; TAAR1 agonist: inactive; M1 ag: inactive; M1 antag: inactive

Results for O=C(c1cccc(Cl)c1)N1CCN(c2ccccn2)CC1 ?
TAAR1 antag: inactive; M1 PAM: inactive; TAAR1 agonist: inactive; M1 ag: inactive; M1 antag: inactive

Results for O=C(OCCCN1CCCC1)C1(c2ccccc2)CCCC1 ?
TAAR1 antag: inactive; M1 PAM: inactive; TAAR1 agonist: inactive; M1 ag: inactive; M1 antag: 96

Results for CCN1CCN(c2ccc(N3CCN(S(=O)(=O)c4ccc(C)c([N+](=O)[O-])c4)CC3)nn2)CC1 ?
TAAR1 antag: inactive; M1 PAM: inactive; TAAR1 agonist: inactive; M1 ag: inactive; M1 antag: 29

Results for O=C(C(=O)N1CCN(C(=O)c2cc(C(F)(F)F)cc(C(F)(F)F)c2)CC1)c1cccc(C(F)(F)F)c1 ?
TAAR1 antag: inactive; TAAR1 agonist: inactive

What do the screens show for `O=C(NCc1ccc2c(c1)OCO2)C(=O)NCC1OCCCN1S(=O)(=O)c1cc(F)ccc1F` (stereo unspecified)?
TAAR1 antag: inactive; M1 PAM: inactive; TAAR1 agonist: inactive; M1 ag: inactive; M1 antag: inactive

How did COCC(=O)NCC1CCN(C(=O)C(=O)c2cccs2)CC1 do in these assays?
TAAR1 antag: inactive; TAAR1 agonist: inactive

What do the screens show for `CC1=CC(O)(c2ccccn2)P(=O)(c2ccccc2)C=C1C` (stereo unspecified)?
TAAR1 antag: inactive; TAAR1 agonist: inactive

What do the screens show for `COC(=O)[C@]12CCCCC=C1N(Cc1ccc3c(c1)OCO3)C(=O)[C@H](CC(=O)N1CCCCC1)C2`?
TAAR1 antag: 52; TAAR1 agonist: inactive

Results for CC(C)CC(=O)Nc1nnc(-c2ccco2)s1 ?
TAAR1 antag: inactive; M1 PAM: inactive; TAAR1 agonist: inactive; M1 ag: inactive; M1 antag: inactive

What do the screens show for `CCCCNc1ccc2c(c1)OC[C@H](C)NS2(=O)=O`?
TAAR1 antag: inactive; TAAR1 agonist: inactive

How did Cc1ccc(NC(=O)c2ccc(-c3cc(Cl)ccc3Cl)o2)c(C)c1 do in these assays?
TAAR1 antag: inactive; M1 PAM: inactive; TAAR1 agonist: inactive; M1 ag: inactive; M1 antag: inactive

Results for CCOC(=O)C1=C(C)Nc2ccccc2N=C1NC(=O)C1CCN(C(=O)c2ccccc2C)CC1 ?
TAAR1 antag: 49; M1 PAM: inactive; TAAR1 agonist: inactive; M1 ag: inactive; M1 antag: inactive

Results for COC(=O)CSc1nc2ccc(C)cc2[nH]1 ?
TAAR1 antag: inactive; M1 PAM: inactive; TAAR1 agonist: inactive; M1 ag: inactive; M1 antag: inactive

How did CCc1nc2ccc(C(=O)N3CCN(c4cccc(C(F)(F)F)c4)CC3)cc2nc1CC do in these assays?
TAAR1 antag: inactive; M1 PAM: inactive; TAAR1 agonist: inactive; M1 ag: inactive; M1 antag: 47

How did Cc1ccc(C)c(Cn2nc3c4ccccc4n(Cc4ccccc4)cc-3c2=O)c1 do in these assays?
TAAR1 antag: inactive; M1 PAM: inactive; TAAR1 agonist: inactive; M1 ag: 64.2; M1 antag: 61.5

Results for CC(=O)N1CCN(C(=O)c2ccc(OC3CCN(CCc4ccccc4)CC3)cc2)CC1 ?
TAAR1 antag: inactive; M1 PAM: inactive; TAAR1 agonist: inactive; M1 ag: inactive; M1 antag: 36.7

How did CCOC(=O)C1=C(COC(=O)/C=C/c2ccc(OCC)c(OC)c2)NC(=O)NC1C (stereo unspecified) do in these assays?
TAAR1 antag: inactive; M1 PAM: inactive; TAAR1 agonist: inactive; M1 ag: inactive; M1 antag: inactive

Assay outcomes deposited in PubChem BioAssay by The Scripps Research Institute Molecular Screening Center.
